Screening data deposited in PubChem BioAssay by several laboratories.
Compounds with a hit are over-represented: about 29% of the library has one in this group of screens.
CYP2C9 activ: activators of human CYP2C9; recombinant CYP2C9, luciferin-H conversion, luminescence; hits give high values; factor 1 = untreated enzyme, 0 = blocked; activation factor at 5 µM; 1.4% of 96,000 active;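 active means activation factor of 2 or more for CYP2C9 at a 5 µM dose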;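 further: 0 = sulfaphenazole-blocked wells and 1 = vehicle-only wells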
Target sequence (P11712 whole entry, looked up): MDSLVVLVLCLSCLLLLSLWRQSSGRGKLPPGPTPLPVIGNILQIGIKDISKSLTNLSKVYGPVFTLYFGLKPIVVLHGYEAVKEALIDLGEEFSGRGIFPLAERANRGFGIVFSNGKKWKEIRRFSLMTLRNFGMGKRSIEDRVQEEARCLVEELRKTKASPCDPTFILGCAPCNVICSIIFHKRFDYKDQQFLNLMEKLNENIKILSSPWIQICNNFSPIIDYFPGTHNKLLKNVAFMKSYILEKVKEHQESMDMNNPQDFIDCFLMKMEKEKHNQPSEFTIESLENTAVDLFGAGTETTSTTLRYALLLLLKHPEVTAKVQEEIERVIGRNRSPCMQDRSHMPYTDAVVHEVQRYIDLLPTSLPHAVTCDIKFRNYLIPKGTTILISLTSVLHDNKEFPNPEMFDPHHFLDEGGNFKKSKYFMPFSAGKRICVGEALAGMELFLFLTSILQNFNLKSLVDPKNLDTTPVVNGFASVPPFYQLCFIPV
CYP2C19 activ: cytochrome P450 2C19 (human) activation. 96,000 tested, under 10 active. AID 1025. activation factor at 5 µM. recombinant CYP2C19, luciferin-H EGE luminescence; hits give high values; 0 = fully inhibited enzyme, 1 = untreated enzyme. P33261;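 active means activation factor of at least 2 at 5 µM in the primary screen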;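 further: 0 = wells with 2.5 mM tranylcypromine and 1 = vehicle-only wells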
CYP2C19 inhib: blocks human cytochrome P450 2C19 | CYP2C19 Supersomes, luciferin-H EGE luminescence, 30 min | inhibition, % at 5 µM | 21% of 96,000 active | P33261 | AID 778;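 active means CYP2C19 inhibition above a set limit at 5 µM in the primary screen, cut at about 50% in these data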;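 further: plate controls were negative control wells for no effect and 2.5 mM tranylcypromine positive control for full effect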
CYP2C9 inh: inhibitors of human CYP2C9. CYP2C9 Supersomes, luciferin-H conversion, luminescence. inhibition, % at 5 µM. 20% of 96,000 active. P11712;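 active means blocking of liver enzyme CYP2C9 beyond about 50% at 5 µM, limit read from the data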
E coli WT exp: growth inhibitors of E. coli BW25113 wild type; OD600 absorbance; growth inhibition, % at 100 µM; 0.15% of 98,000 active; AID 710;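 active means growth inhibition above about 50% at one test dose, limit read from the data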;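 further: growth measured after 20 h incubation at 37 °C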
Ecoli tolC: E. coli tolC mutant growth inhibition; E. coli BW25113 tolC mutant growth, OD615; growth inhibition, % at 10 µM (by protocol); 2.2% of 65,000 active; AID 573;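 active means growth inhibition at or above a cutoff equal to the mean over every tested compound plus 3 SD, cut at about 60% in these data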;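 further: growth measured after 20 h incubation at 37 °C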
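Doses: one dose of 10 µM final / Material: E. coli BW25113 ΔtolC::kan, tolC deletion mutant strain / Buffer or medium: LB with kanamycin 50 µg/mL / Evaluation: percent growth inhibition / Detection: optical density read at 615 nm / Incubation: 37 °C, 20 h exposure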
Active calls of the source: *; . = no result given.

SMILES | CYP2C9 activ | CYP2C19 activ | CYP2C19 inhib | CYP2C9 inh | E coli WT exp | Ecoli tolC
CCOc1ccc(OCC)c(NC(=O)CCn2c(=O)oc3ccccc32)c1 | 0.5 | 0.6 | 35.9 | 49.3 | -4.0 | -12.2
Cc1cccc(C)c1OCC(O)Cn1ccnc1C (stereo not drawn) | 0.8 | 0.5 | 53.1* | 22.6 | 9.0 | -2.2
CCCCOc1ccc(-c2nnn(C(C)(C)C(=O)OC)n2)cc1 | 0.4 | 0.6 | 41.9 | 56.7* | 7.0 | 24.4
CCN1CCC(C(=O)NC2CCCC2)(N(Cc2cccs2)C(=O)Cn2nnc3ccccc32)CC1 | 1.1 | 1 | -3.6 | -13.8 | . | -23.7
COc1ccc(S(=O)(=O)Cc2ccc(C(=O)N3CCN(c4ccccc4)CC3)o2)cc1 | 0.3 | 0.7 | 27.9 | 65.7* | -3.0 | 19.6
CCCC(=O)N=C1SC2CS(=O)(=O)CC2N1c1ccc(C(C)=O)cc1 (stereo not drawn) | 0.6 | 0.9 | 6.6 | 42.2 | -4.0 | -5.5
Cc1ccc(NC(=O)CN2CC(C)SC2=NC2CCCCC2)cc1 (stereo not drawn) | 0.9 | 0.2 | 81.6* | 10.3 | 7.0 | 9.9
CC(C)OCCCN1CN(S(=O)(=O)c2cccc(Cl)c2)c2nc3ccccc3nc21 | 0.2 | 0.5 | 54.5* | 80.7* | -3.0 | .
CCCOC(=O)CSc1nnc(-c2ccccc2Cl)o1 | 1.1 | 0.3 | 67.3* | -7.0 | -5.0 | -2.5
CCOC(=O)N1CCN(C(=O)c2ccc(CS(=O)(=O)c3ccc(OC)cc3)o2)CC1 | 0.3 | 1.1 | -10.3 | 70.8* | 2.0 | -11.2
CNC(=O)c1cc2cc(OC)ccc2oc1=O | 1 | 1.1 | -9.9 | -1.7 | 7.0 | .
O=C(COc1ccc(Cl)cc1Cl)NC(=O)N1CCOCC1 | 1.1 | 0.5 | 52.0* | -12.9 | 9.0 | -11.2
COc1cc(OC)c(C2SCCN2S(=O)(=O)c2ccc(F)cc2)cc1OC (stereo not drawn) | 0.7 | 0.4 | 60.4* | 31.5 | -1.0 | -11.9
CCOc1ccc2nc(SCC(=O)Nc3cc4c(cc3C(C)=O)OCO4)[nH]c2c1 | 0.3 | 0.4 | 61.2* | 72.1* | 3.0 | .
Cc1cc(NC(=O)CCC2CCCC2)no1 | 1 | 0.4 | 59.4* | 4.6 | 3.0 | 0.8
CSc1nc2ccc(NC(=O)CSc3nnc(N)s3)cc2s1 | 0.3 | 1 | 1.6 | 70.7* | 15.0 | .
COc1cc(CNCc2ccncc2)cc(Br)c1OCc1ccccc1F | 0.1 | 0.1 | 85.7* | 91.3* | 13.0 | .
CCOC(=O)c1nnc(-c2cccs2)nc1Oc1ccccc1C(=O)OC | 0.1 | 0.2 | 83.0* | 94.9* | -10.0 | .
CCN(CC)C(=O)C1CC(=O)N(c2ccc(F)c(Cl)c2)C1 (stereo not drawn) | 1.1 | 1 | -2.5 | -11.0 | 0.0 | -14.3
CCN1C(=O)/C(=C/N(C)c2ccccc2)OC1=S | 0.5 | 0.2 | 78.6* | 52.6* | 3.0 | 9.4
Cc1occc1C(=O)Nc1cc(C(F)(F)F)ccc1Cl | 1.1 | 0.9 | 12.4 | -8.0 | 6.0 | -6.2
O=C1NC2(NN1c1ccccc1)C1CC3CC(C1)CC2C3 (stereo not drawn) | 1.1 | 1 | -0.9 | -6.4 | 0.0 | .
CCOc1ccc(S(=O)(=O)n2nnc3ccccc32)cc1C | 1.2 | 1.1 | -7.4 | -23.8 | 1.0 | -19.1
CCS(=O)(=O)N1CCN(Cc2ccncc2)CC1 | 0.7 | 0.8 | 23.9 | 27.0 | -1.0 | -42.4
Cn1c(=O)cc(SCC(=O)NCCN2CCN(c3ccccc3F)CC2)c2cc(Cl)ccc21 | 1.1 | 0.7 | 33.0 | -14.4 | -4.0 | 9.6
SMILES | CYP2C9 activ | CYP2C19 activ | CYP2C19 inhib | CYP2C9 inh | E coli WT exp | Ecoli tolC
COc1ccc(OC)c(C(=O)CSc2nnc(-c3cccs3)n2C)c1 | 0.7 | 0 | 97.3* | 31.9 | 6.0 | -3.9
Cc1cc(NC(=O)C2CC(c3ccc(Cl)cc3)=NO2)no1 (stereo not drawn) | 0.8 | 0.8 | 16.1 | 20.6 | 3.0 | .
CC(Cc1cccs1)NC(=O)Nc1ccccc1 (stereo not drawn) | 0.4 | 0.1 | 89.3* | 57.1* | 12.0 | 21.2
CCOc1ccccc1-c1nnc(SCC(=O)Nc2ccccc2)o1 | 2.4* | 0.6 | 41.2 | -137.9 | -6.0 | 25.0
Cc1cccc(-n2nnnc2SCC(=O)NCCN2C(=O)CSC2=O)c1 | 1.7 | 0.2 | 77.2* | -71.0 | 1.0 | -2.8
Cn1c(NC(=O)C2CCCO2)cc(=O)n(C)c1=O (stereo not drawn) | 0.3 | 0.8 | 22.8 | 65.6* | 10.0 | -6.2
CC(C)OC(=O)c1cc2c(ccn2C)n1CC(=O)N1CCC(Cc2ccccc2)CC1 | 0.6 | 0.7 | 30.5 | 38.5 | -7.0 | .
COc1ccc(NC(=O)NS(=O)(=O)c2ccc(C)cc2)c(OC)c1 | 0.1 | 0.7 | 27.4 | 91.5* | -5.0 | -25.7
CN(NC(N)=O)c1ncc(C(F)(F)F)cc1Cl | 1 | 0.9 | 5.0 | -0.2 | -3.0 | .
Cc1cc(NC(=O)CCC(=O)N(CC2CCCO2)C(C(=O)NC2CCCC2)c2cccnc2)no1 (stereo not drawn) | 1 | 1.1 | -5.3 | 0.4 | -2.0 | .
O=C(O/N=C1/CCSc2ccccc21)c1ccccc1 | 0.9 | 0.8 | 18.1 | 10.3 | -9.0 | .
COc1cccc(Nc2nc(NCC3CCCO3)c3ccccc3n2)c1 (stereo not drawn) | 0.7 | 0.9 | 13.9 | 28.7 | 45.0 | .
CC1=C(C(=O)OC(C)C)C(c2c[nH]c3ccccc23)n2ncnc2N1 (stereo not drawn) | 0.8 | 0.4 | 60.7* | 21.3 | -4.0 | 99.4*
COc1ccc(N2CCN(S(=O)(=O)c3ccc(C(=O)NC4CCCC4)cc3)CC2)cc1 | . | . | . | . | -3.0 | -19.7
COC(=O)c1cn(-c2ccccc2)nc1-c1ccncc1 | 0.8 | 0.6 | 37.0 | 21.9 | 6.0 | .
CCCCn1c(SCC(=O)NCc2ccco2)nc2ccc(N3CCOCC3)cc2c1=O | 0.4 | 0.8 | 21.9 | 59.6* | 1.0 | 1.4
O=C(OCC#CCSc1nnc(-c2ccncc2)o1)c1cccs1 | 0.2 | 0.2 | 78.6* | 77.7* | 1.0 | 1.5
COc1ccc(C2C(C(=O)NCC3CCCO3)c3cc(OC)c(OC)cc3C(=O)N2C)cc1OC (stereo not drawn) | 0.9 | 0.6 | 42.2 | 12.5 | 5.0 | -6.9
O=C1CC(SCc2nc3ccccc3[nH]2)C(=O)N1c1cccc(F)c1 (stereo not drawn) | 0.3 | 0.2 | 81.1* | 71.0* | 4.0 | -8.8
Cc1ccc(C2C(C#N)=C(N)Oc3n[nH]c(C)c32)cc1 (stereo not drawn) | 0.9 | 0.7 | 26.9 | 9.2 | -4.0 | 2.6
COC(=O)C(NC(=O)Nc1ccccc1OC)C(C)C (stereo not drawn) | 0.9 | 0.4 | 59.1* | 12.0 | 6.0 | .
Cc1ccc(S(=O)(=O)NC(C)C(=O)Nc2ccc(C(N)=O)cc2)cc1 (stereo not drawn) | 0.8 | 0.9 | 11.0 | 23.2 | 0.0 | -4.9
COc1ccc2c(c1)cc(C(=O)O)n2C | 1.2 | 1.1 | -10.0 | -15.6 | -10.0 | -24.3
CCn1c2ccccc2c2nnc(SCC(=O)NC(CC(C)C)C(=O)OC)nc21 (stereo not drawn) | 0.8 | 0 | 96.5* | 20.8 | 4.0 | 5.0
Nc1nc(Cn2nnc(-c3ccccc3Cl)n2)nc(N2CCOCC2)n1 | 0.9 | 0.4 | 55.4* | 12.9 | -8.0 | 2.5
CC(=O)NS(=O)(=O)c1ccc(NC(=O)C(Sc2ccccc2)c2ccccc2)cc1 (stereo not drawn) | 0.7 | 0.9 | 11.5 | 34.7 | -8.0 | .
COc1cccc(-c2ccc(=O)n(CC(=O)Nc3ccc(C(=O)N4CCCC4)cc3)n2)c1 | 0.6 | 0.5 | 54.9* | 36.3 | 8.0 | .
